Experimental data taken from ChEMBL document CHEMBL4052605, “Lissoclibadin 1, a Polysulfur Aromatic Alkaloid from the Indonesian Ascidian Lissoclinum cf. badium, Induces Caspase-Dependent Apoptosis in Human Colon Cancer Cells and Suppresses Tumor Growth in Nude Mice” (J Nat Prod, 2017).

Assays:
Format in all cases: functional, cell-based
NCI-H28 = assay: Antiproliferative activity against human NCI-H28 cells after 24 hrs by WST-1 assay; conditions: NCI-H28, 24 h
How it was run: (§1)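 WST-1 viability assay. Cells seeded at 5 × 10^3 per well and grown 24 h, then given lissoclibadins at 0.1−40 μM (etoposide 1.0−100 μM) in triplicate for 24 h. WST-1 added and absorbance read 4 h later at 450 nm, background subtracted at 650 nm. Viability expressed as % of control; IC50 taken as 50% inhibition of viability. Three experiments, mean ± SD.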

HCT-15 = assay: Antiproliferative activity against human HCT15 cells after 24 hrs by WST-1 assay; conditions: HCT-15, 24 h; how it was run: as §1
HeLa S3 = assay: Antiproliferative activity against human HeLaS3 cells after 24 hrs by WST-1 assay; conditions: HeLa S3, 24 h; how it was run: as §1
MCF7 = assay: Antiproliferative activity against human MCF7 cells after 24 hrs by WST-1 assay; conditions: MCF7, 24 h; how it was run: as §1

Structure (SMILES) | IC50 (NCI-H28) [µM] | IC50 (HCT-15) [µM] | IC50 (HeLa S3) [µM] | IC50 (MCF7) [µM]
COc1c(OC)c2c(c(CCN(C)C)c1SC)SSc1c(CCN(C)C)c(SC)c(OC)c(OC)c1SSc1c(OC)c(OC)c(SC)c(CCN(C)C)c1SSc1c(CCN(C)C)c(SC)c(OC)c(OC)c1SS2 | 7.1 | 4.9 | 6.3 | 11.8
COc1cc(CCN(C)C)c2c(c1O)SSSSS2 [ISOLISSOCLINOTOXIN B] | 6.4 | 4.2 | 5.9 | 6.4
COc1cc(CCN(C)C)c2c(c1O)SSc1c(CCN(C)C)cc(OC)c(O)c1SS2 [LISSOCLIBADIN 7] | – | 15.7 | 14.2 | –
COc1cc([C@@H]2c3cc4c(cc3[C@@H](O[C@@H]3O[C@@H]5CO[C@@H](C)O[C@H]5[C@H](O)[C@H]3O)[C@H]3COC(=O)[C@H]23)OCO4)cc(OC)c1O [ETOPOSIDE] | – | 19.7 | 43.1 | –
